≈ marks a conversion by molar mass, not a printed value. Calls of active or inactive are those of the source. The calls are words filed in the database; no cut-off is given here.
Columns and labels:
[1] = system: HeLa; assay: Cytotoxicity against human HeLa cells assessed as reduction in cell viability after 96 hrs by MTT assay; format: cell-based
Method in brief: (§1)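 HeLa cells were kept in DMEM with 10% FBS, 2 mM L-glutamine, non-essential amino acids and penicillin-streptomycin at 37 °C, 5% CO2. 10,000 cells per well were plated and left 24 h. Compound was then added in triplicate for 96 h continuous exposure. MTT read-out was absorbance at 570 nm. IC50 came from dose-response analysis.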

[2] = system: Klebsiella pneumoniae; assay: Antibacterial activity against Klebsiella pneumoniae M6 after 20 hrs by broth micro dilution method; format: functional; conditions: M6, 20 h
Method in brief: (§2)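 Broth microdilution per CLSI guidelines in Mueller Hinton Broth. Growth was read as optical density at 600 nm after 20 hours. The MIC was taken as the lowest drug concentration at which OD600 stayed below 0.10. Run in triplicate.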

[3] = system: Acinetobacter baumannii; assay: Antibacterial activity against Acinetobacter baumannii ATCC BAA-1710 after 20 hrs by broth micro dilution method; format: functional; conditions: ATCC BAA-1710, 20 h; method in brief: as §2
[4] = system: Pseudomonas aeruginosa; assay: Antibacterial activity against Pseudomonas aeruginosa NCTC 13437 after 20 hrs by broth micro dilution method; format: functional; conditions: NCTC 13437, 20 h; method in brief: as §2
[5] = system: Staphylococcus aureus; assay: Antibacterial activity against methicillin-resistant Staphylococcus aureus EMRSA-15 after 20 hrs by broth microdilution method; format: functional; conditions: EMRSA-15, 20 h
Method in brief: (§3)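 Broth microdilution per CLSI guidelines in Mueller Hinton Broth. Growth read as optical density at 600 nm after 20 h. MIC taken as the lowest concentration giving OD600 below 0.10. Run in triplicate.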

[6] = system: Klebsiella pneumoniae; assay: Antibacterial activity against Klebsiella pneumoniae NCTC 13368 after 20 hrs by broth micro dilution method; format: functional; conditions: NCTC 13368, 20 h; method in brief: as §2
[7] = system: Staphylococcus aureus; assay: Antibacterial activity against methicillin-resistant Staphylococcus aureus EMRSA-16 after 20 hrs by broth microdilution method; format: functional; conditions: EMRSA-16, 20 h; method in brief: as §3
[8] = system: Acinetobacter baumannii; assay: Antibacterial activity against Acinetobacter baumannii ATCC 17978 after 20 hrs by broth micro dilution method; format: functional; conditions: ATCC 17978, 20 h; method in brief: as §2
[9] = system: Pseudomonas aeruginosa; assay: Antibacterial activity against Pseudomonas aeruginosa PAO1 after 20 hrs by broth micro dilution method; format: functional; conditions: PAO1, 20 h; method in brief: as §2
[10] = system: WI-38; assay: Cytotoxicity against human WI38 cells assessed as reduction in cell viability after 96 hrs by MTT assay; format: cell-based; conditions: WI-38, 96 h
Method in brief: as §1, with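 “WI-38 lung fibroblasts” for “HeLa cells”, “15%” for “10%”, “fitting.” for “analysis.”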

[11] = system: Staphylococcus aureus; assay: Antibacterial activity against methicillin-sensitive Staphylococcus aureus ATCC 9144 after 20 hrs by broth micro dilution method; format: functional; conditions: ATCC 9144, 20 h; method in brief: as §2
[12] = system: Staphylococcus aureus; assay: Antibacterial activity against Staphylococcus aureus A1988 after 20 hrs by broth microdilution method; format: functional; conditions: A1988, 20 h; method in brief: as §2
[13] = system: Staphylococcus aureus; assay: Bactericidal activity against methicillin-sensitive Staphylococcus aureus ATCC 9144 after 24 hrs; format: functional; conditions: ATCC 9144, 24 h
Method in brief: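 From the MIC plate, 10ul was taken from every well at and above the MIC and spotted onto tryptic soy agar. Plates were incubated 24 h at 37 °C. The MBC was the concentration at which no colonies grew.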

[14] = system: Staphylococcus aureus; assay: Antibacterial activity against Staphylococcus aureus NCTC 8325 after 20 hrs by broth microdilution method; format: functional; conditions: NCTC 8325, 20 h; method in brief: as §2
[15] = system: Staphylococcus aureus; assay: Ratio of MBC to MIC against methicillin-sensitive Staphylococcus aureus ATCC 9144; format: functional
Method in brief: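 MBC/MIC ratio from the broth microdilution MIC (Mueller Hinton Broth, OD600 <0.10 after 20 h, triplicate) and the MBC (MIC-plate wells at and above the MIC spotted on tryptic soy agar, 37 °C 24 h, no colonies). A ratio of 1 or 2 was taken as bactericidal; 4 or 16 as bacteriostatic.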

[16] = system: Staphylococcus aureus; assay: Antibacterial activity against Staphylococcus aureus BGW541 after 20 hrs by broth microdilution method; format: functional; conditions: BGW541, 20 h; method in brief: as §2
[17] = system: Staphylococcus aureus; assay: Bacteriostatic activity against methicillin-resistant Staphylococcus aureus EMRSA-15 at 4 times MIC after 5 to 24 hrs by time kill assay; format: functional
Method in brief: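 Mueller Hinton Broth flasks (50 mL) inoculated at ~10^6 cfu/mL. Agent added at 4x MIC and shaken at 200 rpm, 37 °C. Samples taken hourly for 8 h and at 24 h. Viable counts by modified Miles-Misra dilution. Values are the average of at least three replicate experiments, SEM shown.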

[18] = system: Staphylococcus aureus; assay: Antibacterial activity against Staphylococcus aureus isolate 13142 after 20 hrs by broth microdilution method; format: functional; conditions: isolate 13142, 20 h; method in brief: as §2
[19] = system: Staphylococcus aureus; assay: Antibacterial activity against Staphylococcus aureus NCTC 6571 after 20 hrs by broth microdilution method; format: functional; conditions: NCTC 6571, 20 h; method in brief: as §2
[20] = system: Staphylococcus epidermidis; assay: Antibacterial activity against Staphylococcus epidermidis ATCC 35984 after 20 hrs by broth microdilution method; format: functional; conditions: RP62A; method in brief: as §2
[21] = system: Staphylococcus aureus; assay: Antibacterial activity against methicillin-resistant Staphylococcus aureus NCTC 12493 after 20 hrs by broth microdilution method; format: functional; conditions: NCTC 12493, 20 h; method in brief: as §3

| Compound | IC50 [1] [µM] | MIC [2] [µg/mL] | MIC [3] [µg/mL] | MIC [4] [µg/mL] | MIC [5] [µg/mL] | MIC [6] [µg/mL] | MIC [7] [µg/mL] | MIC [8] [µg/mL] | MIC [9] [µg/mL] | IC50 [10] [µM] | MIC [11] [µg/mL] | MIC [12] [µg/mL] | MIC [14] [µg/mL] | MIC [16] [µg/mL] | MIC [18] [µg/mL] | MIC [19] [µg/mL] | MIC [20] [µg/mL] | MIC [21] [µg/mL] | further results |
| --- | --- | --- | --- | --- | --- | --- | --- | --- | --- | --- | --- | --- | --- | --- | --- | --- | --- | --- | --- |
| O=[N+]([O-])c1ccc(C2=NOC(c3ccc(N4CCN(Cc5ccncc5)CC4)cc3)C2)o1 (stereo unspecified) | > 50 | > 128 | > 128 | > 128 | > 128 | > 128 | 128 (≈ 295 µM) | > 128 | > 128 | > 50 | 16 (≈ 36.9 µM) | – | – | – | – | – | – | – | – |
| O=[N+]([O-])c1ccc(C2=NOC(c3ccc(N4CCN(Cc5cccnc5)CC4)cc3)C2)o1 (stereo unspecified) | > 50 | > 128 | > 128 | > 128 | 16 (≈ 36.9 µM) | > 128 | 32 (≈ 73.8 µM) | > 128 | > 128 | > 50 | 16 (≈ 36.9 µM) | 8 (≈ 18.5 µM) | 16 (≈ 36.9 µM) | 8 (≈ 18.5 µM) | 8 to 16 (≈ 18.5 to 36.9 µM) | 16 (≈ 36.9 µM) | 4 to 8 (≈ 9.23 to 18.5 µM) | 4 to 8 (≈ 9.23 to 18.5 µM) | MBC [13]: ≥ 128 µg/mL; Ratio [15]: 8; Activity [17]: Active |
| CC1(C)S[C@@H]2[C@H](NC(=O)[C@H](N)c3ccc(O)cc3)C(=O)N2[C@H]1C(=O)O [AMOXICILLIN] | – | – | – | – | 128 (≈ 350 µM) | – | > 128 | – | – | – | 0.1 to 2 (≈ 0.274 to 5.47 µM) | > 128 | 0.25 to 0.5 (≈ 0.684 to 1.37 µM) | 0.25 to 0.5 (≈ 0.684 to 1.37 µM) | 0.25 (≈ 0.684 µM) | 0.25 (≈ 0.684 µM) | 128 (≈ 350 µM) | > 128 | – |
| O=[N+]([O-])c1ccc(C2=NOC(c3ccc(-c4ccncc4)cc3)C2)o1 (stereo unspecified) | > 50 | – | – | – | 128 (≈ 382 µM) | – | 64 (≈ 191 µM) | – | – | > 50 | 64 (≈ 191 µM) | – | – | – | – | – | – | – | – |
| O=[N+]([O-])c1ccc(C2=NOC(c3ccc(N4CCN(Cc5ccc(F)nc5)CC4)cc3)C2)o1 (stereo unspecified) | > 50 | > 128 | > 128 | > 128 | 128 (≈ 284 µM) | > 128 | 16 (≈ 35.4 µM) | > 128 | > 128 | > 50 | 32 (≈ 70.9 µM) | – | – | – | – | – | – | – | – |
| CC(C)(C)OC(=O)N1CCN(c2ccc(C3CC(c4ccc([N+](=O)[O-])o4)=NO3)cc2)CC1 (stereo unspecified) | > 50 | > 128 | > 128 | > 128 | > 128 | > 128 | > 128 | > 128 | > 128 | > 50 | 32 (≈ 72.3 µM) | – | – | – | – | – | – | – | – |
| O=[N+]([O-])c1ccc(C2=NOC(c3ccc(N4CCN(Cc5ccccn5)CC4)cc3)C2)o1 (stereo unspecified) | > 50 | > 128 | > 128 | > 128 | 32 (≈ 73.8 µM) | > 128 | 32 (≈ 73.8 µM) | > 128 | > 128 | > 50 | 16 (≈ 36.9 µM) | 16 (≈ 36.9 µM) | 16 (≈ 36.9 µM) | 8 to 16 (≈ 18.5 to 36.9 µM) | 8 to 16 (≈ 18.5 to 36.9 µM) | 16 to 32 (≈ 36.9 to 73.8 µM) | 8 to 16 (≈ 18.5 to 36.9 µM) | 8 (≈ 18.5 µM) | MBC [13]: ≥ 128 µg/mL; Ratio [15]: 8 |
| COc1ccc(CN2CCN(c3ccc(C4CC(c5ccc([N+](=O)[O-])o5)=NO4)cc3)CC2)cn1 (stereo unspecified) | > 50 | > 128 | > 128 | > 128 | 128 (≈ 276 µM) | > 128 | 32 (≈ 69 µM) | > 128 | > 128 | > 50 | 32 (≈ 69 µM) | – | – | – | – | – | – | – | – |
| O=C1CN(/N=C/c2ccc([N+](=O)[O-])o2)C(=O)N1 [NITROFURANTOIN] | – | – | – | – | 16 (≈ 67.2 µM) | – | 16 (≈ 67.2 µM) | – | – | – | 16 (≈ 67.2 µM) | 16 (≈ 67.2 µM) | 16 (≈ 67.2 µM) | 16 (≈ 67.2 µM) | 16 (≈ 67.2 µM) | 16 (≈ 67.2 µM) | 16 (≈ 67.2 µM) | 16 (≈ 67.2 µM) | – |
| O=[N+]([O-])c1ccc(C2=NOC(c3ccc(-c4ccccn4)cc3)C2)o1 (stereo unspecified) | > 50 | – | – | – | > 128 | – | > 128 | – | – | > 50 | > 128 | – | – | – | – | – | – | – | – |
| COc1cccc2c1C(=O)c1c(O)c3c(c(O)c1C2=O)C[C@@](O)(C(=O)CO)C[C@@H]3O[C@H]1C[C@H](N)[C@H](O)[C@H](C)O1 [DOXORUBICIN] | 0.071 | – | – | – | – | – | – | – | – | 0.071 | – | – | – | – | – | – | – | – | – |
| O=[N+]([O-])c1ccc(C2=NOC(c3ccc(-c4cccnc4)cc3)C2)o1 (stereo unspecified) | > 50 | – | – | – | 64 (≈ 191 µM) | – | 16 (≈ 47.7 µM) | – | – | > 50 | 32 (≈ 95.4 µM) | – | – | – | – | – | – | – | – |
| O=C(O)c1cn(C2CC2)c2cc(N3CCNCC3)c(F)cc2c1=O [CIPROFLOXACIN] | – | – | – | – | 32 (≈ 96.6 µM) | – | 32 (≈ 96.6 µM) | – | – | – | – | 0.25 (≈ 0.754 µM) | 0.125 to 0.25 (≈ 0.377 to 0.754 µM) | 0.5 (≈ 1.51 µM) | 0.25 (≈ 0.754 µM) | 0.25 to 0.5 (≈ 0.754 to 1.51 µM) | 0.125 to 0.5 (≈ 0.377 to 1.51 µM) | 0.5 (≈ 1.51 µM) | – |
